Assay results taken from ChEMBL document CHEMBL4339200, “Structure-based Discovery of Phenyl (3-Phenylpyrrolidin-3-yl)sulfones as Selective, Orally Active RORγt Inverse Agonists” (ACS Med Chem Lett, 2019).
Calls of active or inactive are those of the source. The rule behind the calls is not given here.

Experiments:
[1] = biological target: T1, Cytochrome P450 2C8 (Homo sapiens, UniProt P10632); experiment: Inhibition of CYP2C8 (unknown origin); type: ADME
T1 sequence (P10632 whole entry): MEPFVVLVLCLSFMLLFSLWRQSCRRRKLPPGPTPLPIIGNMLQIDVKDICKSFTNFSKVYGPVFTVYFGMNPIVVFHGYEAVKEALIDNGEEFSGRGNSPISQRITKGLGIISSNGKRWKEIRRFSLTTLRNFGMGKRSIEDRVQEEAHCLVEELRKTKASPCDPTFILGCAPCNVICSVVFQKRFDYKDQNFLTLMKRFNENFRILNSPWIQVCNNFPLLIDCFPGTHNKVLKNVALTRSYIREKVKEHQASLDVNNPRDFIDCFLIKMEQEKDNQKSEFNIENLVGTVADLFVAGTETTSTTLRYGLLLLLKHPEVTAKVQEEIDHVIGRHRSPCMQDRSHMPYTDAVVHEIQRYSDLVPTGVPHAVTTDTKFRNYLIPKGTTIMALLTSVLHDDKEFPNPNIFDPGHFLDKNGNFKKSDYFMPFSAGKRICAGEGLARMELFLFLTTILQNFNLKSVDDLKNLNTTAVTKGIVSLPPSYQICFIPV

[2] = biological target: T2, Nuclear receptor ROR-beta (Homo sapiens) (UniProt Q92753); experiment: Inverse agonist activity at GAL4-fused RORbeta LBD (200 to 559 residues) (unknown origin) expressed in human Jurkat cells measured after 18 hrs by native IL17 promoter driven steady-glo luciferase assay; type: cell-based
T2 sequence (whole entry): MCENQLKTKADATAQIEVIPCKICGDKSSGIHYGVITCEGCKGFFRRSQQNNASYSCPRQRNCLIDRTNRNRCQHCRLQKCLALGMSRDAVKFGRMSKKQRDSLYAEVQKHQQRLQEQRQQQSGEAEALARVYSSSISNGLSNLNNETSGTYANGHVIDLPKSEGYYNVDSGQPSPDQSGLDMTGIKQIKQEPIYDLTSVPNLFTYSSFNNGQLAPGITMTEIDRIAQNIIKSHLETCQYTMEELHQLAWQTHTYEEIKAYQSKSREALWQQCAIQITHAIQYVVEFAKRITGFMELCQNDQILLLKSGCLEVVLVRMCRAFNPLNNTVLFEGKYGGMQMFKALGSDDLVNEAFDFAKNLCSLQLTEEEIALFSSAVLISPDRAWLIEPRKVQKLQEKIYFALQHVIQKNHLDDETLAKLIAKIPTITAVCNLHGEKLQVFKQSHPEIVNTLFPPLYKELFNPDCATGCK

[3] = biological target: Cytochrome P450 2D6 (Homo sapiens, UniProt P10635); experiment: Inhibition of CYP2D6 (unknown origin); type: ADME
Sequence of Cytochrome P450 2D6 (P10635 whole entry): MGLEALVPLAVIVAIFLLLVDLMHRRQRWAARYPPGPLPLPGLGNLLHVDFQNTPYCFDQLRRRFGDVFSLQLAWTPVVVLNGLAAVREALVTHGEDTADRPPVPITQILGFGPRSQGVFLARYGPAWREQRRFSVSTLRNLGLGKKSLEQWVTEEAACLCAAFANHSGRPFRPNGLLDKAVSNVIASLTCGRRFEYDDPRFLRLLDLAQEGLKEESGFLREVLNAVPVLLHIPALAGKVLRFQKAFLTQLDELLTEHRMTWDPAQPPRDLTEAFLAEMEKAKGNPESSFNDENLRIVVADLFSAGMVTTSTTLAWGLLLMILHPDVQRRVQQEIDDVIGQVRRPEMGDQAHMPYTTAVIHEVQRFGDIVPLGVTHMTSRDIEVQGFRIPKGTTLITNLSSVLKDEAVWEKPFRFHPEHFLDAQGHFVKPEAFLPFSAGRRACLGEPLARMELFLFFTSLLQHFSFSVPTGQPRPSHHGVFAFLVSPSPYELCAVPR

[4] = tested on: Mus musculus; experiment: Inhibition of IL2/IL23-induced IL17F production in C57BL/6 mouse at 50 mg/kg, po bid treated 30 mins prior to 24 hrs IL2 challenge followed by IL2/IL23 addition at 0,7 and 23 hrs measured after 7 hrs post last IL2/IL23 challenge relative to control; type: functional; conditions: C57BL/6, po
Method in brief: (§1)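 Naive mice were challenged three times with IL-2 plus IL-23 (first at 0 and 7 h) and dosed orally bid at 5, 15 or 50 mg/kg. Serum cytokines were measured 7 h after the final IL-2/IL-23 administration. An anti-IL-23 antibody served as positive control.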

[5] = biological target: Cytochrome P450 2C9 (Homo sapiens, UniProt P11712); experiment: Inhibition of CYP2C9 (unknown origin); type: ADME
Sequence of Cytochrome P450 2C9 (P11712 whole entry): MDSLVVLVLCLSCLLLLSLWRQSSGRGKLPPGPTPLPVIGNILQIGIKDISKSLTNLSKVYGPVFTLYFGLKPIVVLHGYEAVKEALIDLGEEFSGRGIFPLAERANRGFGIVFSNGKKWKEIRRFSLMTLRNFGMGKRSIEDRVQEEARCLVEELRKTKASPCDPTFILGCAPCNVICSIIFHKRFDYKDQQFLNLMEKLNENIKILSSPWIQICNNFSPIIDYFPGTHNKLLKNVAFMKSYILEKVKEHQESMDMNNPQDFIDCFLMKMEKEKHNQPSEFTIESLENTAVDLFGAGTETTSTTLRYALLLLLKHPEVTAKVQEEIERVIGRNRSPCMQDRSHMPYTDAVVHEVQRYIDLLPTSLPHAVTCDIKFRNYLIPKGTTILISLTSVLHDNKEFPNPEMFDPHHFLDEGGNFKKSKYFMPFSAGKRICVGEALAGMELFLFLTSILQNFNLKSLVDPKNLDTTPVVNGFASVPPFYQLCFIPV

[6] = Volume of distribution at steady state in Balb/c mouse at 2 mg/kg, iv; type: ADME, organism-based; conditions: in vivo, read-out: Vdss
Method in brief: (§2)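 Balb/c mice given a single intravenous dose of 2 mg/kg or an oral dose of 10 mg/kg. Plasma exposure was followed to derive Cmax, Tmax, AUC, t1/2, clearance, Vss and oral bioavailability (F).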

[7] = tested on: Mus musculus; experiment: Inhibition of IL2/IL23-induced IL17A production in po bid dosed C57BL/6 mouse treated 30 mins prior to 24 hrs IL2 challenge followed by IL2/IL23 addition at 0,7 and 23 hrs measured after 7 hrs post last IL2/IL23 challenge; type: functional, organism-based; method in brief: as §1
[8] = AUC in Balb/c mouse at 2 mg/kg, iv; type: ADME, organism-based; conditions: in vivo; method in brief: as §2
[9] = Clearance in Balb/c mouse at 2 mg/kg, iv; type: ADME, organism-based; conditions: in vivo; method in brief: as §2
[10] = biological target: T3, Nuclear receptor ROR-alpha (Homo sapiens) (UniProt P35398); experiment: Agonist activity at GAL4-fused RORalpha LBD (272 to 556 residues) (unknown origin) expressed in human Jurkat cells measured after 18 hrs by native IL17 promoter driven steady-glo luciferase assay; type: cell-based
T3 sequence (whole entry): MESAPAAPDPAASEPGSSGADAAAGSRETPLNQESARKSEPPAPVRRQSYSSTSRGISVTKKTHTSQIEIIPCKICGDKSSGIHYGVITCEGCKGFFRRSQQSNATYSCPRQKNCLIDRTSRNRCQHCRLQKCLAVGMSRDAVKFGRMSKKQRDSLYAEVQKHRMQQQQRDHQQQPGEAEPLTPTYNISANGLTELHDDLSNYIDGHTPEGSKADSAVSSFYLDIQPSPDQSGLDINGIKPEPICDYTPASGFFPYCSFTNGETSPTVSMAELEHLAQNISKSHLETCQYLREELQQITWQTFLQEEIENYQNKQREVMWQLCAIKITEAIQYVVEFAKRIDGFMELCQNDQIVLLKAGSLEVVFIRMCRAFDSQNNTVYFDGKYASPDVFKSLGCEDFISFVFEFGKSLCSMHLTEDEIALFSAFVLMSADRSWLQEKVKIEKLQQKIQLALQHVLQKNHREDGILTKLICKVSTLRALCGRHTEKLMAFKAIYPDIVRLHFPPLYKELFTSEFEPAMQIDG

[11] = biological target: T4, PXR (NR1I2) (Homo sapiens, UniProt O75469); experiment: Transactivation of PXR in human HepG2 cells relative to rifampicin; type: ADME, cell-based; conditions: read-out: %max
T4 sequence (O75469 whole entry): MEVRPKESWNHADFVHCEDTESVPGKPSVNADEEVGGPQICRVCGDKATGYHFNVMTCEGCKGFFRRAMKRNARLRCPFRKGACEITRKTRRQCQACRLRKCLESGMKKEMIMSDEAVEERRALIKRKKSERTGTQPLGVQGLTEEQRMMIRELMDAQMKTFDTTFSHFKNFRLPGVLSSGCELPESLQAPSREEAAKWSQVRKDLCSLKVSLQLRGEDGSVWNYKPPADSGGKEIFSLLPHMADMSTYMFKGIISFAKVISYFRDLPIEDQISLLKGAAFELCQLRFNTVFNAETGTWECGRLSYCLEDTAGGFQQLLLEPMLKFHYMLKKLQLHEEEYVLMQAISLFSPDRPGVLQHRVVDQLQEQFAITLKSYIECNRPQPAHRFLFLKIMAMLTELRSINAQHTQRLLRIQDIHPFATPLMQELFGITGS

[12] = Tmax in Balb/c mouse at 10 mg/kg, po; type: ADME, organism-based; conditions: in vivo; method in brief: as §2
[13] = biological target: T5, Nuclear receptor subfamily 1 group I member 2 (Homo sapiens, UniProt O75469); experiment: Transactivation of PXR in human HepG2 cells; type: ADME, cell-based
T5 sequence (O75469 whole entry): T4 sequence (O75469 whole entry)

[14] = tested on: Mus musculus; experiment: Protection against IL23-induced acanthosis C57BL/6 mouse model of psoriasis assessed as reduction in ear swelling at 10 to 50 mg/kg, po bid for 10 days treated 2 hrs prior to IL23 challenge every other day for 10 days measured on day 11; type: functional, organism-based

O=C(O)[C@H]1CC[C@H](C(=O)N2CC[C@](c3ccc(C(F)(C(F)(F)F)C(F)(F)F)cc3)(S(=O)(=O)c3ccc(F)cc3)C2)CC1
IC50 [1]: 0.68 µM
Activity [2]: inactive
IC50 [3]: > 20 µM
inhibition in vivo at 50 mg/kg [4]: 98%
IC50 [5]: > 20 µM
Vd [6]: 3.4 L/kg
inhibition [7]: Dose-dependent effect
AUC [8]: 7.4 µM·h
clearance [9]: 7.2 mL/min/kg
Activity [10]: inactive
Emax [11]: 18%
Tmax [12]: 2 h
EC50 [13]: > 50 µM
Activity [14]: Active
